Test results from article PMC8992017 (Journal of medicinal chemistry, 2019).

Legend:
ISRE [1] = test: ISRE activity in ISRE-bla THP-1 reporter cells; format: cell-based; conditions: for ISRE activity (in words): compound 5 μM + IFN-α, compared with compound 1
Summary of the method: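 ISRE-bla THP-1 cells at 5×10^4/well in RPMI with 10% dialyzed FBS, 0.1 mM non-essential amino acids, 1 mM pyruvate and pen/strep. Test compound (1 mM DMSO stock) was diluted in IFN-α medium, giving final 5 μM compound ([…]) and final 100 U/mL IFN-α. Incubation 16 h, then CCF4-AM FRET substrate 3 h at RT in the dark. Excitation 405 nm; background-subtracted 465/535 nm emission ratio. Two-point normalized: reference sulfonamide + IFN-α = 200%, IFN-α alone = 100%; mean ± SEM.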

[2] = Stability of compound in DMSO stock and in assay media; format: physicochemical
[3] = tested on: C57BL/6 (wild-type, WT) mice; format: in vivo; conditions: for systemic toxicity, as indicated by behavior change or weight loss (in words): mice co-immunized with MPLA, ovalbumin and compound; for OVA-specific IgG antibody titers versus MPLA alone (in words): mice, n=8 per group, intramuscular, ovalbumin 20 μg/animal + MPLA + compound, days 0 and 21
Summary of the method: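 Female/male not stated; C57BL/6 wild-type mice aged 7–9 weeks, 8 per group. Test compound mixed with ovalbumin (20 μg/animal) and MPLA and injected into the gastrocnemius muscle on days 0 and 21. Mice then bled, and serum OVA-specific IgG titres measured by ELISA. Data given as mean ± SEM.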

NF-κB [4] = test: NF-κB activation in THP1-Blue NF-κB reporter cells; format: cell-based; conditions: for NF-κB activity (in words): compound 5 μM + LPS, compared with compound 1
Summary of the method: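 THP1-Blue NF-κB cells at 10^5/well in RPMI with 10% FBS, pen/strep and Normocin. Test compound (1 mM DMSO stock) was diluted into LPS medium, giving final 5 μM compound ([…]), with LPS co-added. After 20 h, supernatant SEAP was measured colorimetrically with QuantiBlue at 630 nm. Two-point normalized: reference sulfonamide + LPS = 200%, LPS alone = 100%; mean ± SEM.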

NF-κB [5] = conditions: compound alone, without LPS; cited from earlier work
ISRE [6] = conditions: compound alone, without IFN-α; cited from earlier work

Row | SMILES | ISRE activity (in words) (ISRE [1]) | systemic toxicity, as indicated by behavior change or weight loss (in words) [3] | OVA-specific IgG antibody titers versus MPLA alone (in words) [3] | NF-κB activity (in words) (NF-κB [4]) | other results
1 | CCOc1ccc(S(=O)(=O)N(C(C)=O)c2cc(OC)c(Cl)cc2OC)cc1 [Compound 48, N-(4-chloro-2,5-dimethoxyphenyl)-N-((4-ethoxyphenyl)sulfonyl)acetamide] | active |  |  |  | stability of stock in DMSO (in words) [2]: stable
2 | CCOc1ccc(S(=O)(=O)N(C)c2cc(OC)c(Cl)cc2OC)cc1 [Compound 33, N-(4-chloro-2,5-dimethoxyphenyl)-4-ethoxy-N-methylbenzenesulfonamide] |  | without demonstrable systemic toxicity | statistically significant increases |  | 
3 | CCOc1ccc(S(=O)(=O)Nc2cc(OC)c(Cl)cc2OC)cc1 [Compound 1, N-(4-chloro-2,5-dimethoxyphenyl)-4-ethoxybenzenesulfonamide] |  | without demonstrable systemic toxicity | statistically significant increases |  | mean SEAP response in NF-κB assay (NF-κB [4]; compound 1 + LPS, raw value used for normalization, mean ± SEM): 3.44 ± 0.08 µg/mL; mean emission ratio in ISRE assay (ISRE [1]; compound 1 + IFN-α, raw value used for normalization, mean ± SEM): 1.88 ± 0.04 µg/mL; NF-κB activity when tested alone (in words) (NF-κB [5]): did not possess any NF-κB or ISRE activity; ISRE activity when tested alone (in words) (ISRE [6]): did not possess any NF-κB or ISRE activity
4 | C#CCOCCOCCOCCN(c1cc(OC)c(Cl)cc1OC)S(=O)(=O)c1ccc(OCC)cc1 [Compound 45, N-(4-chloro-2,5-dimethoxyphenyl)-4-ethoxy-N-(2-(2-(2-(prop-2-yn-1yloxy)ethoxy)ethoxy)ethyl)benzenesulfonamide] | too long to retain activity |  |  | too long to retain activity | 
5 | COc1cc(NS(=O)(=O)c2ccc(CN)cc2)c(OC)cc1Cl [Compound 21, 4-(aminomethyl)-N-(4-chloro-2,5-dimethoxyphenyl)benzenesulfonamide] | either weakly active or completely inactive |  |  | either weakly active or completely inactive | 
6 | CCOc1ccc(S(=O)(=O)Nc2ccc(Cl)cc2OC)cc1 [Compound 5, N-(4-chloro-2-methoxyphenyl)-4-ethoxybenzenesulfonamide] | complete loss of activity |  |  | complete loss of activity | 
